What was measured:
[1] = Half life in Ugandan children patient with uncomplicated malaria at 10 mg/kg, perorally qd on first 2 days and then 5 mg/kg, perorally on third day co-administered with artesunate at 4 mg/kg, perorally bid for 3 days; type: ADME, organism-based; details: human, in vivo, po
How it was run: (§1)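 Oral AQ-AS was given for 3 days with food and fat to Ugandan children aged 5–13 y (n = 21). Venous blood was drawn pre-last dose and at 2, 4, 8, 24 and 120 h after it. For AQ-DEAQ, plasma was cold-centrifuged at 3,000 × g for 15 min and stored at −80°C. AUC0-∞ used trapezoids plus Clast/λz, with λz usually from the last three points.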

Homo sapiens [2] = assay: Plasma concentration in Gabonian malarial children aged 6 months to 10 years assessed as desethylamodiaquine level at 30 mg/kg measured on third day post dose; details: in vivo
Homo sapiens [3] = assay: AUC (0-infinity) in Ugandan children patient with uncomplicated malaria assessed as desethylamodiaquine level at 10 mg/kg, perorally qd on first 2 days and then 5 mg/kg, perorally on third day co-administered with artesunate at 4 mg/kg, perorally bid for 3 days; type: ADME, organism-based, Plasma; design: dose 10 mg/kg, time infinity, route oral; details: in vivo, po; how it was run: as §1
Homo sapiens [4] = assay: Plasma concentration in Nigerian human adult malaria patient assessed as desethylamodiaquine level at 25 mg/kg measured on seventh day post dose; details: in vivo
[5] = AUC (0-8 hrs) in Ugandan children patient with uncomplicated malaria at 10 mg/kg, perorally qd on first 2 days and then 5 mg/kg, perorally on third day co-administered with artesunate at 4 mg/kg, perorally bid for 3 days; type: ADME, organism-based; design: dose 10 mg/kg, time < 8 hr, route oral; details: human, plasma, po
Homo sapiens [6] = assay: AUC (0-infinity) in healthy human adult assessed as desethylamodiaquine level at 600 mg administered as single dose; type: ADME, organism-based, Plasma; design: dose 600 mg, time infinity; details: in vivo
[7] = AUC (0-infinity) in Ugandan children patient with uncomplicated malaria at 10 mg/kg, perorally qd on first 2 days and then 5 mg/kg, perorally on third day co-administered with artesunate at 4 mg/kg, perorally bid for 3 days; type: ADME, organism-based; design: dose 10 mg/kg, time infinity, route oral; details: human, plasma, po; how it was run: as §1
Homo sapiens [8] = assay: Half life in Ugandan children patient with uncomplicated malaria assessed as desethylamodiaquine level at 10 mg/kg, perorally qd on first 2 days and then 5 mg/kg, perorally on third day co-administered with artesunate at 4 mg/kg, perorallybid for 3 days; type: ADME, organism-based; details: in vivo, po; how it was run: as §1
[9] = AUC (0-infinity) in healthy human adult at 600 mg administered as single dose; type: ADME, organism-based; design: dose 600 mg, time infinity; details: plasma
Homo sapiens [10] = assay: AUC (0-120 hrs) in Ugandan children patient with uncomplicated malaria assessed as desethylamodiaquine level at 10 mg/kg, perorally qd on first 2 days and then 5 mg/kg, perorally on third day co-administered with artesunate at 4 mg/kg, perorally bid for 3 days; type: ADME, organism-based, Plasma; design: dose 10 mg/kg, time < 120 hr, route oral; details: in vivo, po
Homo sapiens [11] = assay: Cmax in Ugandan children patient with uncomplicated malaria assessed as desethylamodiaquine level at 10 mg/kg, perorally qd on first 2 days and then 5 mg/kg, perorally on third day co-administered with artesunate at 4 mg/kg, perorally bid for 3 days; type: ADME, organism-based; design: dose 10 mg/kg, route oral; details: in vivo, po; how it was run: as §1
[12] = Cmax in Ugandan children patient with uncomplicated malaria at 10 mg/kg, perorally qd on first 2 days and then 5 mg/kg, perorally on third day co-administered with artesunate at 4 mg/kg, perorally bid for 3 days; type: ADME, organism-based; design: dose 10 mg/kg, route oral; details: human, in vivo, po; how it was run: as §1
[13] = AUC (0-infinity) in Ugandan children patient with uncomplicated malaria at 4 mg/kg, perorally […] for 3 days co-administered with amodiaquine at 10 mg/kg, perorally qd on first 2 days and then 5 mg/kg, perorally on third day; type: ADME, organism-based; design: dose 4 mg/kg, route oral, time infinity; details: human, plasma, po
How it was run: (§2)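 Ugandan children aged 5–13 y with uncomplicated malaria (n = 21) were dosed once daily for 3 days, with food and fat. Venous plasma was sampled before the last dose and 2, 4, 8, 24 and 120 h after it, cold-centrifuged and stored at −80°C. AS and DHA were measured by solid-phase extraction LC-MS/MS (positive ion mode). AUC0-∞ used the linear up-log down trapezoidal rule; Cmax was observed.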

Homo sapiens [14] = assay: Cmax in Ugandan children patient with uncomplicated malaria assessed as dihydroartemisinin level at 4 mg/kg, perorally […] for 3 days co-administered with amodiaquine at 10 mg/kg, perorally qd on first 2 days and then 5 mg/kg, perorally on third day; type: ADME, organism-based; design: dose 4 mg/kg, route oral; details: in vivo, po; how it was run: as §2
Homo sapiens [15] = assay: AUC (0-infinity) in Ugandan children patient with uncomplicated malaria assessed as dihydroartemisinin level at 4 mg/kg, perorally […] co-administered with amodiaquine at 10 mg/kg, perorally qd on first 2 days and then 5 mg/kg, perorally on third day; type: ADME, organism-based, Plasma; design: dose 4 mg/kg, time infinity, route oral; details: in vivo, po; how it was run: as §2
[16] = Cmax in Ugandan children patient with uncomplicated malaria at 4 mg/kg, perorally […] for 3 days co-administered with amodiaquine at 10 mg/kg, perorally qd on first 2 days and then 5 mg/kg, perorally on third day; type: ADME, organism-based; design: dose 4 mg/kg, route oral; details: human, in vivo, po; how it was run: as §2
Homo sapiens [17] = assay: Half life in Ugandan children patient with uncomplicated malaria assessed as dihydroartemisinin level at 4 mg/kg, perorally bid for 3 days co-administered with amodiaquine at 10 mg/kg, perorally qd on first 2 days and then 5 mg/kg, perorally on third day; type: ADME, organism-based; details: in vivo, po
How it was run: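 Ugandan children aged 5–13 y (n = 21) were dosed with food and fat. Venous blood (3 ml) was drawn before the last dose and at 2, 4, 8, 24 and 120 h after it. Samples were iced, cold-centrifuged within 30 min, and the plasma was stored at −80°C. DHA was assayed by SPE LC-MS/MS in positive ion mode. λz came from terminal regression, usually the last three points. Values are geometric means (90% CIs).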

[18] = Cmax in Ugandan children patient with uncomplicated malaria administered twice daily for 3 days as 20/120 mg tablets containing artemether-lumefantrine combination; type: ADME, organism-based; design: dose 120 mg; details: human, in vivo, oral
How it was run: (§3)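 Children (5–13 y, n = 20) took AL twice daily for 3 days by weight band (20–24 kg, 2 tablets; 25–34 kg, 3; >34 kg, 4), each dose with 250 ml milk (3.3 g fat). Plasma was sampled 0–120 h after the morning last dose. AR and DHA were measured by LC-MS/MS; LR by HPLC-UV (LLOQ 25 ng/ml). Values below LLOQ were treated as missing.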

Homo sapiens [19] = assay: Half life in Ugandan children patient with uncomplicated malaria assessed as dihydroartemisin administered twice daily for 3 days as 20/120 mg tablets containing artemether-lumefantrine combination; type: ADME, organism-based; details: in vivo, po, 72 h; how it was run: as §3
[20] = AUC (0-infinity) in Ugandan children patient with uncomplicated malaria administered twice daily for 3 days as 20/120 mg tablets containing artemether-lumefantrine combination; type: ADME, organism-based; design: dose 120 mg, time infinity; details: human, plasma, po; how it was run: as §3
Homo sapiens [21] = assay: Cmax in Ugandan children patient with uncomplicated malaria assessed as dihydroartemisin administered twice daily for 3 days as 20/120 mg tablets containing artemether-lumefantrine combination; type: ADME, organism-based; design: dose 120 mg; details: in vivo, po, 72 h; how it was run: as §3
Homo sapiens [22] = assay: AUC (0-infinity) in Ugandan children patient with uncomplicated malaria assessed as dihydroartemisin administered twice daily for 3 days as 20/120 mg tablets containing artemether-lumefantrine combination; type: ADME, organism-based, Plasma; design: dose 120 mg, time infinity; details: in vivo, po, 72 h; how it was run: as §3
[23] = Half life in Ugandan children patient with uncomplicated malaria administered twice daily for 3 days as 20/120 mg tablets containing artemether-lumefantrine combination; type: ADME, organism-based; details: human, in vivo, po; how it was run: as §3

Molecule `CCN(CC)Cc1cc(Nc2ccnc3cc(Cl)ccc23)ccc1O.Cl` has a half-life [1] of 3.3 h, a Concentration (Homo sapiens [2]) of 149 ng/mL and an AUC (Homo sapiens [3]) of 14770 ng·h/mL. It also gave a Concentration (Homo sapiens [4]) of 62 ng/mL, an AUC at 8 h [5] of 28.9 ng·h/mL and an AUC (Homo sapiens [6]) of 8437 ng·h/mL. The AUC(0-inf) [7] was 39.3 ng·h/mL, the t1/2 (Homo sapiens [8]) was 60 h and the AUC(0-inf) [9] was 154 ng·h/mL. It also gave an AUC (Homo sapiens [10]) of 11242 ng·h/mL, a Cmax (Homo sapiens [11]) of 235 ng/mL and a Cmax [12] of 5.2 ng/mL.

`C[C@H]1[C@H](OC(=O)CCC(=O)O)O[C@@H]2O[C@@]3(C)CC[C@H]4[C@H](C)CC[C@@H]1[C@@]24OO3` [ARTESUNATE] gave an AUC(0-inf) [13] of 113 ng·h/mL, a Cmax (Homo sapiens [14]) of 473 ng/mL and an AUC (Homo sapiens [15]) of 1404 ng·h/mL. For the same molecule, the Cmax [16] was 51.3 ng/mL and the t1/2 (Homo sapiens [17]) was 1.3 h.

Work on `CO[C@H]1O[C@@H]2O[C@@]3(C)CC[C@H]4[C@H](C)CC[C@@H]([C@H]1C)[C@@]24OO3` [ARTEMETHER] yielded a Cmax [18] of 34 ng/mL, a t1/2 (Homo sapiens [19]) of 1.9 h and an AUC(0-inf) [20] of 168 ng·h/mL. It also gave a Cmax (Homo sapiens [21]) of 119 ng/mL, an AUC (Homo sapiens [22]) of 382 ng·h/mL and a half-life [23] of 3.9 h.

`CCCCN(CCCC)CC(O)c1cc(Cl)cc2c1-c1ccc(Cl)cc1/C2=C/c1ccc(Cl)cc1` (stereo unspecified) [LUMEFANTRINE] showed a Cmax [18] of 6760 ng/mL, an AUC(0-inf) [20] of 210000 ng·h/mL and a half-life [23] of 32.7 h.
